Only some compounds are listed: those with a hit (about 4.7% of all), similar ones and a draw of the others.
Cl transport mod – KCC2 cotransporter modulators, thallium flux, primary screen, cell-based, HEK293 KCC2, FluoZin-2 fluorescence, MLSMR; Solute carrier family 12 member 5 (Homo sapiens), Q9H2X9; KCC2 cells, thallium flux FluoZin-2 fluorescence; B-score of Tl+ flux slope (higher = more flux/activation; lower = inhibition) at 10 µM; actives 2.2% (n = 190,000); AID 1456, 2008;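 active = thallium flux slope and its plate-corrected score both differing from the plate sample mean at a set confidence after two filtering rounds, in either direction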;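 note: slope of fluorescence scaled to starting intensity during 10 to 20 s after thallium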
MrgX1 PAM – positive allosteric modulators of MrgX1, primary screen, HEK293 cells, Fluo-4 calcium flux; Mas-related G-protein coupled receptor member X1 (Homo sapiens), Q96LB2; actives 0.63% (n = 310,000); B-score at 10 µM; AID 588675, 2011; FDSS; hits give high values;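 active = plate-corrected calcium response at least 3 library SD above typical, normal starting fluorescence, not activating the receptor alone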;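 note: compound read alongside a low EC10 to EC30 dose of BAM8-22 agonist; peak minus trough fluorescence over baseline measured at the second addition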
Target sequence (Q96LB2 whole entry, looked up): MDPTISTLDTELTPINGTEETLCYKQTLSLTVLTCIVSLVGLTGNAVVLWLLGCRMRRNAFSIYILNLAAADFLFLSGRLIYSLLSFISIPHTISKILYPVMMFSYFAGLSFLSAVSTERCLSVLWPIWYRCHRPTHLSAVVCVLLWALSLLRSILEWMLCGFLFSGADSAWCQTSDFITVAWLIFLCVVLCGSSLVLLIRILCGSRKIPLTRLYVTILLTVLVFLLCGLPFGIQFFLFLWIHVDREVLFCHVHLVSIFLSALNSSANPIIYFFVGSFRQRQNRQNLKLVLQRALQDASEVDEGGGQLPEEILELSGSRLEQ
RGS4 block – RGS4 inhibitors, primary screen, cell-based, HEK293 M3R inducible RGS4, calcium flux. actives 0.45% (n = 310,000). AID 463165, 2010. Fluo-4 calcium flux; hits give high values; triggered by carbachol at its EC20. B-score at 10 µM;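 active = B-score, a plate-corrected calcium signal, over three deviations above library mean, with baseline fluorescence within five deviations of library mean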;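 note: RGS4 expression induced by doxycycline in cells with stable M3 receptor; B-score is computed from the integrated fluorescence ratio over baseline after carbachol; higher B-score means a larger calcium signal and so more RGS4 inhibition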
Target sequence (P49798 whole entry, looked up): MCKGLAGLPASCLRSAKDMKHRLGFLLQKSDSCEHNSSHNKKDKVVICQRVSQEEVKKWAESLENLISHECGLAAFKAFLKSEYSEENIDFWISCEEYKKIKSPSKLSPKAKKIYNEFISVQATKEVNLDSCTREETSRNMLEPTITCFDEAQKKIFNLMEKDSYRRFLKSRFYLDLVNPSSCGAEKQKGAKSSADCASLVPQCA
MrgX1 antagonist – antagonists of human MrgX1 receptor, primary screen, HEK293 cells, Fluo-4 calcium flux. B-score at 10 µM. BAM8-22 antagonism; hits give low values. actives 1.3% (n = 310,000). Mas-related G-protein coupled receptor member X1 (Homo sapiens), Q96LB2;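 active = calcium-response B-score plate-corrected more than 3 library SD below zero, starting fluorescence within 5 deviations, no agonist response on first addition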;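 note: peak minus trough fluorescence over baseline after final BAM8-22 challenge near maximal dose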
RGS4 pot – RGS4 potentiators or activators, primary screen, cell-based, HEK293 M3R inducible RGS4, calcium flux | carbachol calcium flux Fluo4; hits give low values | B-score at 10 µM | actives 0.92% (n = 310,000);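 active = B-score of the integrated calcium signal more than 4 SD below the library mean, with starting fluorescence not abnormally high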;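 note: negative B-score means reduced calcium response which marks RGS4 activation or potentiation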
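System – HEK293 FlpIn-TREx cells, stable M3R, doxycycline-inducible RGS4 · Reagent – ECmax carbachol challenge · Times – compound preincubation 20 min at room temperature before agonist · Technique – Fluo4 fluorescence kinetic imaging of calcium · Measure – B score of integrated Fluo4 ratio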
MrgX1 ag – agonists of human MrgX1 receptor, primary screen, HEK293 cells, Fluo-4 calcium flux; actives 0.44% (n = 310,000); B-score at 10 µM; AID 588627, 2011; Fluo-4 calcium fluorescence, agonist mode; hits give high values;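 active = calcium response B-score plate-corrected fluorescence ratio at least 3 library SD, with starting fluorescence B-score inside 5 SD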
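Assay system: stable human MrgX1 HEK293 cell line. Quantity: 15,000 cells per well. Schedule: cells plated overnight, dye loaded 0.5 h 37 °C, 0.5 h room temperature. Detection: Fluo-4 NW calcium-flux fluorescence, kinetic read. Read-out basis: peak-minus-minimum fluorescence over baseline, converted to B scores. Control set: positive and negative control wells on each plate.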
MrgX1 antag conf – MrgX1 receptor antagonists, duplicate retest, confirmation, HEK293 cells, Fluo-4 calcium flux; shares compounds with MrgX1 antagonist; BAM8-22 calcium flux; hits give low values; remaining BAM8-22 calcium response % of control (hits give low values), % at 10 µM; actives 19% (n = 2,300);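 active = remaining agonist calcium response no higher than 100% minus 3 SD of agonist-only control wells, with starting fluorescence near control levels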;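 note: agonist BAM8-22 given at a near maximal EC90 to ECmax level; peak minus minimum fluorescence divided by baseline after agonist addition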
HEK293 Ca flux – nonspecific calcium signal in parental HEK293, confirmation, counter-screen for MrgX1 antagonist project, parental HEK293 cells, Fluo-4 calcium flux; shares compounds with MrgX1 antagonist; Fluo-4 calcium fluorescence, FDSS; fluorescence ratio F(max-min)/F0 at 10 µM; actives 2% (n = 4,000);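 active = duplicate-averaged calcium fluorescence ratio at least three times the standard deviation of buffer wells, a nonspecific response in parental cells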
HEK293 Ca counter – calcium response in parental HEK293 cells, primary screen, counter-screen for MrgX1 allosteric activator project, cell-based, Fluo-4 calcium flux, duplicate; shares compounds with MrgX1 antagonist; Fluo-4 fluorescence ratio; hits give high values; fluorescence ratio F(max-min)/F0 at 10 µM; actives 0.4% (n = 4,000); AID 624114, 2012;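 active = calcium fluorescence ratio, averaged over duplicates, at least 3 SD of the buffer-well ratio, meaning a nonspecific response in receptor-free cells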;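 note: untransfected parental HEK293 lacking MrgX1 used as counterscreen for MrgX1 allosteric activators; fluorescence change taken during the second addition on a kinetic imager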
HEK293 Ca cntr2 – calcium response in parental HEK293 cells, primary screen, counter-screen for MrgX1 agonist project, cell-based, Fluo-4 calcium flux, duplicate, agonist mode; fluorescence ratio F(max-min)/F0 at 10 µM; actives 8.7% (n = 4,000); shares compounds with MrgX1 antagonist; Fluo-4 calcium fluorescence (FDSS); hits give high values;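 active = calcium fluorescence ratio at least three times the spread of buffer wells, meaning a non-specific response in parental cells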
Each line names hits and unclear results; the compound was inactive in the other large screens (follow-up assays come after a bar, where shown).

O=c1[nH]c(CO)nc2c1oc1ccccc12	MrgX1 antagonist -6.74 | MrgX1 antag conf inactive | HEK293 Ca flux inactive | HEK293 Ca counter inactive | HEK293 Ca cntr2 inactive
Cc1cc(C)c(NC(=O)Cc2ccc(-n3cccc3)cc2)c(C)c1	MrgX1 antagonist -5.46 | MrgX1 antag conf inactive | HEK293 Ca flux inactive | HEK293 Ca counter inactive | HEK293 Ca cntr2 inactive
COCC1CCN(C(=O)C2CCC(=O)N(CCc3cccc(F)c3)C2)CC1 (centres undefined)	none (no result: Cl transport mod)
CC(C)C(=O)Nc1cccc(-c2nc3ncccc3o2)c1	none (no result: Cl transport mod)
CC1CCc2[nH]c3ccc(C(=O)N4CCCC(C(F)(F)F)C4)cc3c2C1 (centres undefined)	MrgX1 antagonist -4.65 (no result: Cl transport mod) | MrgX1 antag conf inactive | HEK293 Ca flux inactive | HEK293 Ca counter inactive | HEK293 Ca cntr2 inactive
CC1CN(C)C(C)C/C1=N\Oc1ccc([N+](=O)[O-])cc1 (centres undefined)	none
CCN(CC)c1ccc(/C=C/c2cc(-c3ccccc3)c3ccccc3n2)cc1	MrgX1 antagonist -15 | MrgX1 antag conf inactive | HEK293 Ca flux 0.065 | HEK293 Ca counter inactive | HEK293 Ca cntr2 inactive
O=C(Cn1c(C(F)(F)F)nc2ccccc21)Nc1ccccc1N1CCOCC1	MrgX1 antagonist -9.34 | MrgX1 antag conf inactive | HEK293 Ca flux inactive | HEK293 Ca counter inactive | HEK293 Ca cntr2 inactive
COc1cccc(-c2cc(C(=O)NCC3CCCO3)c3cc(C)cc(C)c3n2)c1 (centres undefined)	none (no result: Cl transport mod)
O=[N+]([O-])c1ccc(OCCCCCN2CCOCC2)cc1	none (no result: Cl transport mod)
Cn1cc([C@@H]2C[C@H]3CN(Cc4cccc(Cl)c4)C(=O)[C@]34CCCN24)c2ccccc21	MrgX1 antagonist -5.22 | MrgX1 antag conf inactive | HEK293 Ca flux inactive | HEK293 Ca counter inactive | HEK293 Ca cntr2 inactive
CCOC(=O)C(=O)NNc1ccc(Cl)cc1	none
COc1ccc(N2CC(O)=C(c3nc(-c4ccc(F)cc4)cs3)C2=N)cc1OC	MrgX1 antagonist -6.75 | MrgX1 antag conf inactive | HEK293 Ca flux inactive | HEK293 Ca counter inactive | HEK293 Ca cntr2 inactive
CNC(=O)COC(=O)c1nc(-n2nc(C)cc2C)ccc1Cl	MrgX1 antagonist -6.77 | MrgX1 antag conf inactive | HEK293 Ca flux inactive | HEK293 Ca counter inactive | HEK293 Ca cntr2 inactive
Cc1nn(-c2ccccc2)c2nc(-c3ccncc3)cc(C(=O)NCc3ccco3)c12	MrgX1 antagonist -5.9 | MrgX1 antag conf inactive | HEK293 Ca flux inactive | HEK293 Ca counter inactive | HEK293 Ca cntr2 inactive
COC(=O)c1ccccc1S(=O)(=O)N1CCC(C(=O)OCC(=O)NCC(F)(F)F)CC1	none
COC(=O)[C@H](C)[C@@H]1C[C@@]1(C)[C@@H](NC(=O)OCc1ccccc1)c1ccccc1	MrgX1 antagonist -5.4 | MrgX1 antag conf 75% | HEK293 Ca flux inactive | HEK293 Ca counter inactive | HEK293 Ca cntr2 inactive
COc1ccc(OC)c(N2C(=O)CC(Cc3ccc(Cl)cc3)C2=O)c1 (centres undefined)	MrgX1 antagonist -4.5 | MrgX1 antag conf inactive | HEK293 Ca flux inactive | HEK293 Ca counter inactive | HEK293 Ca cntr2 inactive
COc1ccc(C(=O)NCCCOc2cccc(NC(C)=O)c2)cc1	none
O=C(CN1CCCC1)Nc1ccc(Br)cc1[N+](=O)[O-]	none (no result: Cl transport mod)
COc1cc(NC(=O)CCS(=O)(=O)c2ccc3c(c2)oc(=O)n3C)cc(OC)c1OC	none (no result: Cl transport mod)
CC(C)COc1ccc(-c2nnc(-c3ccncc3)o2)cc1	none
Cc1ccc(C(=O)NC(N(C)C)C(Cl)(Cl)Cl)cc1 (centres undefined)	MrgX1 antagonist -4.53 | MrgX1 antag conf inactive | HEK293 Ca flux inactive | HEK293 Ca counter inactive | HEK293 Ca cntr2 inactive
CC(=O)c1ccccc1NC(=O)COC(=O)/C=C/c1ccc(OC(F)F)cc1	none (no result: Cl transport mod)
CCOc1cc(C(=O)NC(=S)Nn2cnnc2)cc(OCC)c1OCC	MrgX1 antagonist -4.5 | MrgX1 antag conf inactive | HEK293 Ca flux inactive | HEK293 Ca counter inactive | HEK293 Ca cntr2 inactive
CN1CCN(c2c([N+](=O)[O-])cnc3ccccc23)CC1	none (no result: Cl transport mod)
C=CCn1c(-c2ccccc2)c[nH]c1=S	none
Cc1nn(C(C)C(=O)N/N=C/c2ccc(N(C)C)cc2)c(C)c1[N+](=O)[O-] (centres undefined)	none
NC(=O)c1ccsc1NC(=O)CSc1ccccc1F	MrgX1 antagonist -4.9 | MrgX1 antag conf inactive | HEK293 Ca flux inactive | HEK293 Ca counter inactive | HEK293 Ca cntr2 inactive
COc1ccccc1NC(=O)c1ccc2nc(C)c(C)nc2c1	MrgX1 antagonist -8.11 (no result: Cl transport mod) | MrgX1 antag conf inactive | HEK293 Ca flux inactive | HEK293 Ca counter inactive | HEK293 Ca cntr2 inactive
Cc1ccc(-c2nc(NC(=O)CSc3nnnn3-c3ccccc3)ns2)cc1	MrgX1 antagonist -6.7 | MrgX1 antag conf inactive | HEK293 Ca flux inactive | HEK293 Ca counter inactive | HEK293 Ca cntr2 inactive
CC(Oc1ccccc1)C(=O)N(CCC1=CCCCC1)c1c(N)n(Cc2ccccc2)c(=O)[nH]c1=O (centres undefined)	none (no result: Cl transport mod)
CC(=O)Nc1ccc(NC(=O)CC(C)n2ccnc2)cc1 (centres undefined)	MrgX1 antagonist -7 (no result: Cl transport mod) | MrgX1 antag conf inactive | HEK293 Ca flux inactive | HEK293 Ca counter inactive | HEK293 Ca cntr2 inactive
CC1CCN(C(=O)c2[nH]cnc2C(=O)N[C@@H](Cc2ccccc2)C(=O)OC(C)(C)C)CC1	MrgX1 antagonist -7 (no result: Cl transport mod) | MrgX1 antag conf inactive | HEK293 Ca flux inactive | HEK293 Ca counter inactive | HEK293 Ca cntr2 inactive
COc1ccc(S(=O)(=O)N2CCC(C(=O)NCc3ccncc3)CC2)cc1OC	none (no result: Cl transport mod)
CC1CC(C)CN(C(=O)CCNC(=O)Cn2ccc3ccccc3c2=O)C1 (centres undefined)	none (no result: Cl transport mod)
